Measured values pooled from the literature.
Lines come from different studies, so protocols differ.
PPARG: Peroxisome proliferator-activated receptor gamma (PPARG, Homo sapiens, UniProt P37231)

`COc1ccc(-c2nsc(NC(=O)[C@@H]3C[C@H]3C)c2C)cc1` gave an EC50 of over 25000 nM (Metabotropic glutamate receptor 5 (GRM5, Homo sapiens, UniProt P41594); calcium signal, agonist).
The EC50 of `CCOCc1nc(O)c(-c2nnc(Cc3ccc(Cl)cn3)o2)c(O)c1-c1c(OC)cccc1OC` is reported as 0.02 nM (Apelin receptor (Rattus norvegicus, UniProt Q9JHG3); cAMP, agonist).
The EC50 of `CC[C@H](C)[C@H](NC(=O)[C@H](CC(=O)O)NC(=O)[C@H](CO)NC(=O)[C@@H](NC(=O)[C@H](Cc1ccccc1)NC(=O)[C@@H](NC(=O)CNC(=O)[C@H](CC(=O)O)NC(=O)[C@H](C)NC(=O)[C@@H](N)Cc1c[nH]cn1)[C@@H](C)O)[C@@H](C)O)C(=O)N[C@@H](CC(N)=O)C(=O)N[C@@H](CCCCN)C(=O)N[C@H](C(=O)N[C@@H](CC(C)C)C(=O)N[C@@H](CC(=O)O)C(=O)N[C@@H](CC(=O)O)C(=O)N[C@@H](CCSC)C(=O)N[C@@H](C)C(=O)N[C@@H](C)C(=O)N[C@@H](CCCCN)C(=O)N[C@@H](CCC(=O)O)C(=O)N[C@@H](Cc1ccccc1)C(=O)N[C@@H](CC(C)C)C(=O)N[C@@H](CCCCN)C(=O)N[C@@H](Cc1c[nH]c2ccccc12)C(=O)N[C@@H](CC(C)C)C(=O)N[C@H](C(=O)N[C@@H](CC(N)=O)C(=O)N[C@H](C(=O)N[C@@H](CCCCN)C(=O)N[C@H](C(=O)N[C@H](C(=O)N[C@@H](CCC(N)=O)C(=O)O)[C@@H](C)O)C(C)C)[C@@H](C)O)[C@@H](C)CC)[C@@H](C)CC` is reported as 2.79 nM (Glucagon-like peptide 1 receptor (GLP1R, Homo sapiens, UniProt P43220); reporter gene, agonist, luciferase).
`CC(=O)c1cc([N+](=O)[O-])c(Sc2cccc(Cl)c2Cl)s1` gave an EC50 of over 50000 nM (Caspase-3 (CASP3, Homo sapiens, UniProt P42574); enzyme activity, inhibitor).
`Cc1ccc(-c2ccc(F)cc2COc2ccc(CCC(=O)O)cc2)cc1` has an EC50 of over 100000 nM (PPARG; reporter gene, agonist, luciferase).
`CC1(C)C=Cc2c(ccc3c2OC[C@@H](c2ccc(O)cc2O)C3)O1` has a Kd of 14.6 µM (PPARG; binding, ITC).
With `C#Cc1cccc(Nc2ncnc3cc(OC)c(OCCCCCCC(=O)NO)cc23)c1` the Kd was over 30.2 µM (Histone deacetylase 5 (HDAC5, Homo sapiens, UniProt Q9UQL6); cell-free assay).
The Kd of `COc1cc(Nc2ncc3c(n2)-c2ccc(Cl)cc2C(c2c(F)cccc2OC)=NC3)ccc1C(=O)NCCOCCOCCNC(=O)COc1cccc2c1C(=O)N(C1CCC(=O)NC1=O)C2=O` (centres unmarked) is reported as 6.43 µM (Ferrochelatase, mitochondrial (FECH, Homo sapiens, UniProt P22830); binding; lysate).
